ChEMBL document CHEMBL1123079, “Synthesis and biological activity of a novel adenosine analogue, 3-beta-D-ribofuranosylthieno[2,3-d]pyrimidin-4-one” (1985)

What was measured:
[1] = tested on: L1210; assay: The concentration required to inhibit the growth of L-1210 leukemic cells was evaluated; 1E-3 to 1E-4; type: functional, cell-based; conditions: Mus musculus
[2] = tested on: L1210; assay: The concentration requiredi (cytidine+2'deoxycytidine) to inhibit the growth of L-1210 leukemic cells was evaluated; type: functional, cell-based; conditions: Mus musculus
[3] = tested on: L1210; assay: The concentration required to inhibit the growth of L-1210 leukemic cells was evaluated; 1E-4 to 5E-4; type: functional, cell-based; conditions: Mus musculus
[4] = tested on: L1210; assay: The concentration required (hypoxanthine+uridine) to inhibit the growth of L-1210 leukemic cells was evaluated; 2E-4 to 2E-5; type: functional, cell-based; conditions: Mus musculus
[5] = tested on: L1210; assay: The concentration required to inhibit the growth of L-1210 leukemic cells was evaluated; 1E-4 to 1E-5; type: functional, cell-based; conditions: Mus musculus
[6] = tested on: L1210; assay: The compound was tested for inhibition of L-1210 leukemic cell growth at 10 e-4 M along with 10e-5 M adenosine.; type: functional, Mus musculus; parameters: scale not given: the % may be the effect or the level left
Outline: (§1)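 Static suspension cultures of murine L-1210 leukemic cells were grown in Fischer's medium with test compound at 10^-4 M plus 10^-5 M adenine or 10^-5 M adenosine. Read-out was the initial growth rate, the increase in cell number during the first 24 h of incubation, relative to untreated control cells (%).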

[7] = tested on: L1210; assay: The compound was tested for inhibition of L-1210 leukemic cell growth at 5 x 10 e-5 M along with 10e-5 M adenosine.; type: functional, Mus musculus; parameters: scale not given: the % may be the effect or the level left
Outline: (§2)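 L-1210 cells were held in static suspension in Fischer's medium with test compound at 5 × 10^-5 M plus either 10^-5 M adenine or 10^-5 M adenosine. Cell numbers were counted, and the rate of increase over the first 24 h was taken as the initial growth rate, given as % of untreated control. Values are means, n = 2.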

[8] = tested on: L1210; assay: The compound was tested for inhibition of L-1210 leukemic cell growth at 5 x 10 e-5 M; type: functional, Mus musculus; parameters: scale not given: the % may be the effect or the level left
Outline: (§3)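 Murine L-1210 leukemic cells were grown in static suspension culture in Fischer's medium. Test compound was added at 5 × 10^-5 or 10^-4 M alone. Initial growth rate is the rate of increase in cell number over the first 24 h of incubation, expressed as % of untreated control. Values are mean (±SD), n = 5.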

[9] = tested on: L1210; assay: The compound was tested for inhibition of L-1210 leukemic cell growth at 10 e-4 M; type: functional, Mus musculus; parameters: scale not given: the % may be the effect or the level left; outline: as §3
[10] = tested on: L1210; assay: The compound was tested for inhibition of L-1210 leukemic cell growth at 5 x 10 e-5 M along with 10e-5 M adenine.; type: functional, Mus musculus; parameters: scale not given: the % may be the effect or the level left; outline: as §2
[11] = tested on: L1210; assay: The compound was tested for inhibition of L-1210 leukemic cell growth at 10 e-4 M along with 10e-5 M adenine.; type: functional, Mus musculus; parameters: scale not given: the % may be the effect or the level left; outline: as §1

**Q.** For Nc1ccn([C@@H]2O[C@H](CO)[C@@H](O)[C@H]2O)c(=O)n1, which Concentration [1] is on record?
**A.** Its Concentration is 1 mM.

**Q.** And the Concentration [2]?
**A.** The Concentration was 100 µM.

**Q.** For Nc1ccn([C@H]2C[C@H](O)[C@@H](CO)O2)c(=O)n1, which Concentration [3] is on record?
**A.** The Concentration was 100 µM.

**Q.** Which results are given for Cc1cn([C@H]2C[C@H](O)[C@@H](CO)O2)c(=O)[nH]c1=O?
**A.** Concentration [4]: 200 µM; Concentration [5]: 100 µM

**Q.** For O=c1c2ccsc2ncn1C1O[C@H](CO)[C@@H](O)[C@H]1O (some centres not stated), which Control [6] is on record?
**A.** The Control was 50%.

**Q.** What about the Control [7] of the same molecule?
**A.** Its Control is 57%.

**Q.** What about the Control [8] of the same molecule?
**A.** Its Control is 32%.

**Q.** And the Control [9]?
**A.** Its Control is 16%.

**Q.** And the Control [10]?
**A.** Its Control is 52%.

**Q.** And the Control [11]?
**A.** Its Control is 25%.

**Q.** O=c1ccn([C@@H]2O[C@H](CO)[C@@H](O)[C@H]2O)c(=O)[nH]1 was tested. Which Concentration [1] did it give?
**A.** Its Concentration is 1 mM.
